# Assay results: publication PMC2808857 (Journal of clinical pharmacology, 2009)
# Read-outs that look alike come from different tables or passages of the source.
# How the values were obtained:
# [1] = Population pharmacokinetic analysis
# [2] = format: in vivo, human; conditions: for AUC / Cmax / T1/2 / Tmax / Urine excretion, %dose: mean (range); for Urine excretion, %dose: urine 0-24 hr
# Outline: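 Patients with refractory solid tumors took the capsule with water after overnight fasting. Plasma was drawn predose and at 0.5, 1, 2, 4, 6, 9, 12, 24, 32 and 48 h, then stored at −70°C. Drug was extracted into ethyl acetate and quantified by LC–ESI single-quadrupole MS (LLOQ 5 ng/ml). Parameters were noncompartmental per patient, with Cmax and Tmax as observed. Renal clearance = Ae,0–24/AUC0–24.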
# [3] = tested on: patients with refractory metastatic solid tumors; experiment: Response to therapy; format: in vivo, human
# Outline: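 Patients with refractory metastatic solid tumors received oral test compound once daily (5–40 mg/day dose escalation), taken with water after overnight fasting. Dosing was initially continuous over 28-day cycles, then amended to 21 days on and 7 days off. Treatment continued until progression or toxicity. Measurable disease was assessed by RECIST, with radiographic studies at end of cycle 3 and every other cycle thereafter.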
# [4] = cited from earlier work
# [5] = tested on: patients with advanced refractory solid tumors; experiment: Toxicity assessment; format: in vivo, human
# [6] = 5 mg single oral dose, cycle 1 day 1, n=2
# [7] = 10 mg single oral dose, cycle 1 day 1, n=6
# [8] = 15 mg single oral dose, cycle 1 day 1, n=3
# [9] = 20 mg single oral dose, cycle 1 day 1, n=9
# [10] = 25 mg single oral dose, cycle 1 day 1, n=6
# [11] = 30 mg single oral dose, cycle 1 day 1, n=8
# [12] = 35 mg single oral dose, cycle 1 day 1, n=6
# [13] = 40 mg single oral dose, cycle 1 day 1, n=3
substance,measurement,setting,value
(α -(3-aminophthalimido) glutarimide) [lenalidomide],interpatient variability on total lenalidomide clearance,[1]; before inclusion of CLCr in the model,70.6%
same,"BSV of Tlag, Population Mean (95% CI)",[1]; final PopPK model,30.0 (2.2 – 47.9) CV%
same,"BSV of V/F, Population Mean (95% CI)",[1]; final PopPK model,33.0 (1.0 – 48.0) CV%
same,"BSV of ka, Population Mean (95% CI)",[1]; final PopPK model,146 (95 – 184) CV%
same,"Residual error, Population Mean (95% CI)",[1]; final PopPK model,34.0 (26.9 – 40.0) CV%
same,"Tlag, Population Mean (95% CI)",[1]; final PopPK model,0.37 (0.30 – 0.43) hr
same,"V/F, Population Mean (95% CI)",[1]; final PopPK model,57.8 (49.4 – 66.2) L
same,"ka, Population Mean (95% CI)",[1]; final PopPK model,4.60 (0.66 – 8.54) 1/hr
same,"CL/F, Mild RI, Population Mean (95% CI)","[1]; final PopPK model, 50 ≤ CLCr ≤ 80 mL/min",136 (97 – 175) ml/min
same,"CL/F, Normal renal function, Population Mean (95% CI)","[1]; final PopPK model, CLCr > 80 mL/min",243 (193 – 297) ml/min
same,"BSV of Tlag, Bootstrap Median (95% CI)",[1]; non-parametric bootstrap,29.1 (4.5 – 65.1) CV%
same,"BSV of V/F, Bootstrap Median (95% CI)",[1]; non-parametric bootstrap,31.5 (14.5 – 52.4) CV%
same,"BSV of ka, Bootstrap Median (95% CI)",[1]; non-parametric bootstrap,143 (92 – 197) CV%
same,"Residual error, Bootstrap Median (95% CI)",[1]; non-parametric bootstrap,33.8 (27.4 – 40.9) CV%
same,"Tlag, Bootstrap Median (95% CI)",[1]; non-parametric bootstrap,0.37 (0.25 – 0.43) hr
same,"V/F, Bootstrap Median (95% CI)",[1]; non-parametric bootstrap,57.8 (51.3 – 66.7) L
same,"ka, Bootstrap Median (95% CI)",[1]; non-parametric bootstrap,4.67 (2.52 – 9.19) 1/hr
same,"CL/F, Mild RI, Bootstrap Median (95% CI)","[1]; non-parametric bootstrap, 50 ≤ CLCr ≤ 80 mL/min",136 (103 – 178) ml/min
same,"CL/F, Normal renal function, Bootstrap Median (95% CI)","[1]; non-parametric bootstrap, CLCr > 80 mL/min",243 (202 – 297) ml/min
same,dose-normalized AUC,[1]; patients with normal renal function,75 ng·h/ml per mg
same,dose-normalized AUC,[1]; renally impaired subjects (mild RI),167 ng·h/ml per mg
same,AUC,[2]; [6],"302 (257, 346) ng·hr/ml"
same,Cmax,[2]; [6],"80 (66, 93) ng/ml"
same,T1/2,[2]; [6],"2.7 (2.1, 3.3) hr"
same,Tmax,[2]; [6],"0.75 (0.5, 1) hr"
same,AUC,[2]; [7],571 (256–1415) ng·hr/ml
same,Cmax,[2]; [7],107 (59–163) ng/ml
same,T1/2,[2]; [7],3.1 (2.4–4.2) hr
same,Tmax,[2]; [7],1 (0.5– 4) hr
same,AUC,[2]; [8],1090 (712–1391) ng·hr/ml
same,Cmax,[2]; [8],195 (174–224) ng/ml
same,Tmax,[2]; [8],2 (1–4) hr
same,AUC,[2]; [9],1901 (239–4093) ng·hr/ml
same,Cmax,[2]; [9],343 (64–621) ng/ml
same,T1/2,[2]; [9],3.1 (1.9–7.8) hr
same,Tmax,[2]; [9],1 (0.5–6.1) hr
same,AUC,[2]; [10],3820 (1081–11363) ng·hr/ml
same,Cmax,[2]; [10],451 (311–631) ng/ml
same,T1/2,[2]; [10],5.3 (1.6–15.9) hr
same,Tmax,[2]; [10],1.5 (0.5–8.9) hr
same,AUC,[2]; [11],4040 (844–15445) ng·hr/ml
same,Cmax,[2]; [11],593 (69–1315) ng/ml
same,T1/2,[2]; [11],4.0 (3.2–14.2) hr
same,Tmax,[2]; [11],1.5 (0.5–6) hr
same,"Urine excretion, %dose","[2]; 30 mg single oral dose, n=3",47.0 (36.3–62.0) %dose
same,AUC,[2]; [12],5309 (3172–7062) ng·hr/ml
same,Cmax,[2]; [12],782 (594–969) ng/ml
same,T1/2,[2]; [12],6.7 (3.7–14.5) hr
same,Tmax,[2]; [12],1 (0.5–4) hr
same,"Urine excretion, %dose","[2]; 35 mg single oral dose, n=4",54.6 (48.3–63.1) %dose
same,AUC,[2]; [13],3926 (3281–4656) ng·hr/ml
same,Cmax,[2]; [13],842 (648–1002) ng/ml
same,T1/2,[2]; [13],4.1 (1.8–6.2) hr
same,Tmax,[2]; [13],1 (0.75–2) hr
same,"Urine excretion, %dose","[2]; 40 mg single oral dose, n=2","44.9 (43.8, 46.0) %dose"
same,CL/F_renal as share of the total clearance,[2]; 9 patients,about 50%
same,amount of unchanged lenalidomide excreted into urine for 24 hours,[2]; 30-40 mg dose groups,45–55 % of dose
same,mean half-life (T1/2),"[2]; across all doses 5-40 mg, oral",3.9 h
same,time of peak plasma concentration,[2]; after single oral administration,around 1 hour
same,median time on-study of patients with stable disease,"[3]; 12 patients, range 4 – 11",5 months
same,complete or partial response,[3]; 44 evaluable patients,No complete or partial response was noted
same,patients with stable disease who had prostate cancer,[3]; of 12 patients with SD,9
same,"unchanged lenalidomide excreted into urine, fraction of dose",[4]; healthy volunteers,two thirds
same,increase of lenalidomide exposure in mild RI over normal function,[4]; patients with multiple myeloma,56%
same,patients with dose reductions,"[5]; continuous doses, 4 out of 15 patients",27%
same,"Anemia, Grade 3, number of patients",[5]; continuous dosing (n=15),1
same,"Constipation, Grade 1, number of patients",[5]; continuous dosing (n=15),2
same,"Constipation, Grade 2, number of patients",[5]; continuous dosing (n=15),1
same,"Diarrhea, Grade 1, number of patients",[5]; continuous dosing (n=15),4
same,"Dizziness, Grade 1, number of patients",[5]; continuous dosing (n=15),3
same,"Dizziness, Grade 2, number of patients",[5]; continuous dosing (n=15),1
same,"Fatigue, Grade 1, number of patients",[5]; continuous dosing (n=15),4
same,"Fatigue, Grade 2, number of patients",[5]; continuous dosing (n=15),1
same,"Flatulence, Grade 1, number of patients",[5]; continuous dosing (n=15),3
same,"Hypotension, Grade 1, number of patients",[5]; continuous dosing (n=15),2
same,"Hypotension, Grade 3, number of patients",[5]; continuous dosing (n=15),1
same,"Nausea, Grade 1, number of patients",[5]; continuous dosing (n=15),4
same,"Neuropathic Sensory, Grade 1, number of patients",[5]; continuous dosing (n=15),4
same,"Neutropenia, Grade 1, number of patients",[5]; continuous dosing (n=15),1
same,"Neutropenia, Grade 2, number of patients",[5]; continuous dosing (n=15),3
same,"Neutropenia, Grade 3, number of patients",[5]; continuous dosing (n=15),2
same,"Pleural effusion, Grade 1, number of patients",[5]; continuous dosing (n=15),2
same,"Pruritus, Grade 1, number of patients",[5]; continuous dosing (n=15),5
same,"Pruritus, Grade 2, number of patients",[5]; continuous dosing (n=15),1
same,"Rash/desquamation, Grade 1, number of patients",[5]; continuous dosing (n=15),4
same,"SGPT, Grade 2, number of patients",[5]; continuous dosing (n=15),2
same,"Thrombosis, Grade 3, number of patients",[5]; continuous dosing (n=15),2
same,"Anemia, Grade 1, number of patients",[5]; intermittent dose (n=35),1
same,"Anemia, Grade 2, number of patients",[5]; intermittent dose (n=35),1
same,"Anemia, Grade 3, number of patients",[5]; intermittent dose (n=35),1
same,"Anorexia, Grade 1, number of patients",[5]; intermittent dose (n=35),3
same,"Anorexia, Grade 2, number of patients",[5]; intermittent dose (n=35),1
same,"Constipation, Grade 1, number of patients",[5]; intermittent dose (n=35),4
same,"Constipation, Grade 2, number of patients",[5]; intermittent dose (n=35),5
same,"Diarrhea, Grade 1, number of patients",[5]; intermittent dose (n=35),5
same,"Diarrhea, Grade 3, number of patients",[5]; intermittent dose (n=35),1
same,"Dizziness, Grade 1, number of patients",[5]; intermittent dose (n=35),8
same,"Dysgeusia, Grade 1, number of patients",[5]; intermittent dose (n=35),3
same,"Edema, Grade 1, number of patients",[5]; intermittent dose (n=35),4
same,"Fatigue, Grade 1, number of patients",[5]; intermittent dose (n=35),14
same,"Fever, Grade 1, number of patients",[5]; intermittent dose (n=35),4
same,"Hemolysis, Grade 2, number of patients",[5]; intermittent dose (n=35),1
same,"Hemolysis, Grade 4, number of patients",[5]; intermittent dose (n=35),1
same,"Infection, Grade 2, number of patients",[5]; intermittent dose (n=35),1
same,"Infection, Grade 3, number of patients",[5]; intermittent dose (n=35),2
same,"Insomnia, Grade 1, number of patients",[5]; intermittent dose (n=35),5
same,"Leukopenia, Grade 2, number of patients",[5]; intermittent dose (n=35),1
same,"Leukopenia, Grade 3, number of patients",[5]; intermittent dose (n=35),1
same,"Myalgia, Grade 1, number of patients",[5]; intermittent dose (n=35),5
same,"Myalgia, Grade 2, number of patients",[5]; intermittent dose (n=35),1
same,"Nausea, Grade 1, number of patients",[5]; intermittent dose (n=35),9
same,"Nausea, Grade 2, number of patients",[5]; intermittent dose (n=35),1
same,"Neutropenia, Grade 1, number of patients",[5]; intermittent dose (n=35),1
same,"Neutropenia, Grade 2, number of patients",[5]; intermittent dose (n=35),2
same,"Neutropenia, Grade 3, number of patients",[5]; intermittent dose (n=35),2
same,"Neutropenia, Grade 4, number of patients",[5]; intermittent dose (n=35),3
same,"Pleural effusion, Grade 1, number of patients",[5]; intermittent dose (n=35),2
same,"Pleural effusion, Grade 3, number of patients",[5]; intermittent dose (n=35),1
same,"Pruritus, Grade 1, number of patients",[5]; intermittent dose (n=35),4
same,"Pruritus, Grade 2, number of patients",[5]; intermittent dose (n=35),1
same,"Rash/desquamation, Grade 1, number of patients",[5]; intermittent dose (n=35),7
same,"Rash/desquamation, Grade 2, number of patients",[5]; intermittent dose (n=35),3
same,"Supraventricular arrythmia, Grade 4, number of patients",[5]; intermittent dose (n=35),1
same,"Thrombocytopenia, Grade 1, number of patients",[5]; intermittent dose (n=35),3
same,"Thrombocytopenia, Grade 3, number of patients",[5]; intermittent dose (n=35),2
same,patients with dose reductions,"[5]; intermittent doses, 7 out of 30 patients",23%
same,dose up to which lenalidomide was well tolerated,"[5]; intermittent dosing schedule, 21 days on, 7 days off",up to 35 mg/day
